Assay results as given in ChEMBL document CHEMBL4339190, “2,6-Disubstituted imidazo[2,1-b][1,3,4]thiadiazole derivatives as potent staphylococcal biofilm inhibitors” (Eur J Med Chem, 2019).
Activity calls are given as the source filed them. The rule behind the calls is not given here.

What follows are molecules tested on Staphylococcus aureus (assay: Antimicrobial activity against Staphylococcus aureus ATCC 6538 assessed as growth inhibition of planktonic forms incubated for 24 hrs). Settings: in vitro.
Format: organism-based
Procedure, shortened: (§1)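 Broth microdilution in tryptic soy broth. Two-fold series 100 to 0.75 μg/mL made from a 1 mg/mL stock in 0.9% NaCl. Inoculum ~10⁶ cfu/mL taken from a 24 h culture, 37 °C 24 h.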
For `Br.Cn1cc(-c2nn3cc(-c4ccc(F)cc4)nc3s2)c2cc(Br)ccc21`, the MIC was > 100 µg/mL.
`Cn1cc(-c2nn3cc(-c4ccc(C(F)(F)F)cc4)nc3s2)c2ccccc21` was tested, and the MIC was > 100 µg/mL.
With `Br.Cn1cc(-c2nn3cc(-c4ccc([N+](=O)[O-])cc4)nc3s2)c2cc(Br)ccc21` the MIC was > 100 µg/mL.
In the case of `Br.COc1ccc(OC)c(-c2cn3nc(-c4c[nH]c5ccc(Cl)cc45)sc3n2)c1`, the MIC is reported as > 100 µg/mL.

These molecules were tested on Staphylococcus epidermidis (assay: Antibiofilm activity against Staphylococcus epidermidis ATCC 12228 incubated for 24 hrs by crystal violet-staining based assay). Settings: not given.
Format: functional
Procedure, shortened: (§2)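 Biofilm prevention: 0.5 McFarland inoculum (2.5 µL) in 100 µL TSB with 2% w/v glucose, compound present from the start over 100–0.1 µg/mL, 37 °C 24 h. Washed with PBS, stained 0.1% w/v crystal violet 30 min, eluted with 33% v/v acetic acid, read at 570 nm. BIC50 (50% inhibition versus untreated control) derived by linear regression; triplicate, repeated at least twice.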
In the case of `Br.Cn1cc(-c2nn3cc(-c4ccc(F)cc4)nc3s2)c2cc(Br)ccc21`, the MBIC50 is reported as “inactive”.
With `Cn1cc(-c2nn3cc(-c4ccc(C(F)(F)F)cc4)nc3s2)c2ccccc21` the MBIC50 was “inactive”.
In the case of `Br.Cn1cc(-c2nn3cc(-c4ccc([N+](=O)[O-])cc4)nc3s2)c2cc(Br)ccc21`, the MBIC50 is reported as 71.7 µM and the inhibition is reported as “Dose-dependent effect”.
For `Br.COc1ccc(OC)c(-c2cn3nc(-c4c[nH]c5ccc(Cl)cc45)sc3n2)c1`, the MBIC50 was 18.9 µM and the inhibition was “Dose-dependent effect”.

The molecules below were run on Bacteria (assay: Inhibition of recombinant bacterial SrtA at 100 uM using 5-FAM/QXL 520 Sortase as substrate preincubated for 10 mins followed by substrate addition and measured every 5 mins for 60 mins by fluorescence assay). Settings: not given.
Procedure, shortened: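 FRET kit assay: 2.5 µg/ml recombinant SrtA, 4 µM fluorescent peptide substrate, compound at 100 µM in 1% DMSO. Compound and enzyme added first, then substrate. Fluorescence (Ex/Em 490/520 nm) recorded every 5 min for 60 min. Substrate without enzyme served as negative control and 4-(hydroxymercuri)benzoic acid as positive control.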
In the case of `Br.COc1ccc(OC)c(-c2cn3nc(-c4c[nH]c5ccc(Cl)cc45)sc3n2)c1`, the inhibition is reported as “inactive”.

Each molecule was assayed on Pseudomonas aeruginosa (assay: Antibiofilm activity against Pseudomonas aeruginosa ATCC 15442 incubated for 24 hrs by crystal violet-staining based assay). Settings: not given.
Format: functional
Procedure, shortened: as §2
For `Br.Cn1cc(-c2nn3cc(-c4ccc(F)cc4)nc3s2)c2cc(Br)ccc21`, the MBIC50 was “inactive”.
`Cn1cc(-c2nn3cc(-c4ccc(C(F)(F)F)cc4)nc3s2)c2ccccc21` was tested, and the MBIC50 was “inactive”.
`Br.Cn1cc(-c2nn3cc(-c4ccc([N+](=O)[O-])cc4)nc3s2)c2cc(Br)ccc21` was tested, and the MBIC50 was 38.6 µM and the inhibition was “Dose-dependent effect”.

These molecules were tested on Staphylococcus aureus (assay: Antibiofilm activity against Staphylococcus aureus ATCC 25923 incubated for 24 hrs by crystal violet-staining based assay). Settings: not given.
Format: functional
Procedure, shortened: as §2
With `Br.Cn1cc(-c2nn3cc(-c4ccc(F)cc4)nc3s2)c2cc(Br)ccc21` the MBIC50 was “inactive”.
For `Cn1cc(-c2nn3cc(-c4ccc(C(F)(F)F)cc4)nc3s2)c2ccccc21`, the MBIC50 was “inactive”.
With `Br.Cn1cc(-c2nn3cc(-c4ccc([N+](=O)[O-])cc4)nc3s2)c2cc(Br)ccc21` the MBIC50 was 20.9 µM and the inhibition was “Dose-dependent effect”.
`Br.COc1ccc(OC)c(-c2cn3nc(-c4c[nH]c5ccc(Cl)cc45)sc3n2)c1` was tested, and the MBIC50 was 24.2 µM and the inhibition was “Dose-dependent effect”.

The molecules below were run on Escherichia coli (assay: Antimicrobial activity against Escherichia coli ATCC 25922 assessed as growth inhibition of planktonic forms incubated for 24 hrs). Settings: in vitro.
Format: organism-based
Procedure, shortened: as §1
For `Br.Cn1cc(-c2nn3cc(-c4ccc(F)cc4)nc3s2)c2cc(Br)ccc21`, the MIC was > 100 µg/mL.
In the case of `Cn1cc(-c2nn3cc(-c4ccc(C(F)(F)F)cc4)nc3s2)c2ccccc21`, the MIC is reported as > 100 µg/mL.
In the case of `Br.Cn1cc(-c2nn3cc(-c4ccc([N+](=O)[O-])cc4)nc3s2)c2cc(Br)ccc21`, the MIC is reported as > 100 µg/mL.
With `Br.COc1ccc(OC)c(-c2cn3nc(-c4c[nH]c5ccc(Cl)cc45)sc3n2)c1` the MIC was > 100 µg/mL.

Each molecule was assayed on Escherichia coli (assay: Antibiofilm activity against Escherichia coli ATCC 25922 incubated for 24 hrs by crystal violet-staining based assay). Settings: not given.
Format: functional
Procedure, shortened: as §2
With `Br.Cn1cc(-c2nn3cc(-c4ccc(F)cc4)nc3s2)c2cc(Br)ccc21` the MBIC50 was “inactive”.
For `Cn1cc(-c2nn3cc(-c4ccc(C(F)(F)F)cc4)nc3s2)c2ccccc21`, the MBIC50 was “inactive”.
`Br.Cn1cc(-c2nn3cc(-c4ccc([N+](=O)[O-])cc4)nc3s2)c2cc(Br)ccc21` was tested, and the MBIC50 was 19.6 µM and the inhibition was “Dose-dependent effect”.
For `Br.COc1ccc(OC)c(-c2cn3nc(-c4c[nH]c5ccc(Cl)cc45)sc3n2)c1`, the MBIC50 was 91.5 µM and the inhibition was “Dose-dependent effect”.

Each molecule was assayed on Staphylococcus aureus (assay: Antimicrobial activity against Staphylococcus aureus ATCC 25923 assessed as growth inhibition of planktonic forms incubated for 24 hrs). Settings: in vitro.
Format: organism-based
Procedure, shortened: as §1
For `Br.Cn1cc(-c2nn3cc(-c4ccc(F)cc4)nc3s2)c2cc(Br)ccc21`, the MIC was > 100 µg/mL.
For `Cn1cc(-c2nn3cc(-c4ccc(C(F)(F)F)cc4)nc3s2)c2ccccc21`, the MIC was > 100 µg/mL.
`Br.Cn1cc(-c2nn3cc(-c4ccc([N+](=O)[O-])cc4)nc3s2)c2cc(Br)ccc21` was tested, and the MIC was > 100 µg/mL.
`Br.COc1ccc(OC)c(-c2cn3nc(-c4c[nH]c5ccc(Cl)cc45)sc3n2)c1` was tested, and the MIC was > 100 µg/mL.

The molecules below were run on Staphylococcus epidermidis (assay: Antimicrobial activity against Staphylococcus epidermidis ATCC 12228 assessed as growth inhibition of planktonic forms incubated for 24 hrs). Settings: in vitro.
Format: organism-based
Procedure, shortened: as §1
With `Br.Cn1cc(-c2nn3cc(-c4ccc(F)cc4)nc3s2)c2cc(Br)ccc21` the MIC was > 100 µg/mL.
`Cn1cc(-c2nn3cc(-c4ccc(C(F)(F)F)cc4)nc3s2)c2ccccc21` was tested, and the MIC was > 100 µg/mL.
With `Br.Cn1cc(-c2nn3cc(-c4ccc([N+](=O)[O-])cc4)nc3s2)c2cc(Br)ccc21` the MIC was > 100 µg/mL.
In the case of `Br.COc1ccc(OC)c(-c2cn3nc(-c4c[nH]c5ccc(Cl)cc45)sc3n2)c1`, the MIC is reported as > 100 µg/mL.

Each molecule was assayed on Staphylococcus aureus (assay: Antibiofilm activity against Staphylococcus aureus ATCC 6538 incubated for 24 hrs by crystal violet-staining based assay). Settings: not given.
Format: functional
Procedure, shortened: as §2
In the case of `Br.Cn1cc(-c2nn3cc(-c4ccc(F)cc4)nc3s2)c2cc(Br)ccc21`, the MBIC50 is reported as “inactive”.
In the case of `Cn1cc(-c2nn3cc(-c4ccc(C(F)(F)F)cc4)nc3s2)c2ccccc21`, the MBIC50 is reported as “inactive”.
With `Br.Cn1cc(-c2nn3cc(-c4ccc([N+](=O)[O-])cc4)nc3s2)c2cc(Br)ccc21` the MBIC50 was 3.1 µM and the inhibition was “Dose-dependent effect”.
`Br.COc1ccc(OC)c(-c2cn3nc(-c4c[nH]c5ccc(Cl)cc45)sc3n2)c1` was tested, and the MBIC50 was 0.5 µM, the MBIC90 was 16.2 µg/mL and the inhibition was “Dose-dependent effect”.

These molecules were tested on Pseudomonas aeruginosa (assay: Antibiofilm activity against Pseudomonas aeruginosa ATCC 15442 assessed as inhibition of biofilm formation at 100 ug/ml incubated for 24 hrs by crystal violet-staining based assay). Settings: ATCC 15442, 24 h.
Format: functional
`Br.COc1ccc(OC)c(-c2cn3nc(-c4c[nH]c5ccc(Cl)cc45)sc3n2)c1` was tested, and the inhibition at 100 µg/mL was < 15%.

These molecules were tested on Pseudomonas aeruginosa (assay: Antimicrobial activity against Pseudomonas aeruginosa ATCC 15442 assessed as growth inhibition of planktonic forms incubated for 24 hrs). Settings: in vitro.
Format: organism-based
Procedure, shortened: as §1
For `Br.Cn1cc(-c2nn3cc(-c4ccc(F)cc4)nc3s2)c2cc(Br)ccc21`, the MIC was > 100 µg/mL.
With `Cn1cc(-c2nn3cc(-c4ccc(C(F)(F)F)cc4)nc3s2)c2ccccc21` the MIC was > 100 µg/mL.
For `Br.Cn1cc(-c2nn3cc(-c4ccc([N+](=O)[O-])cc4)nc3s2)c2cc(Br)ccc21`, the MIC was > 100 µg/mL.
`Br.COc1ccc(OC)c(-c2cn3nc(-c4c[nH]c5ccc(Cl)cc45)sc3n2)c1` was tested, and the MIC was > 100 µg/mL.
